Measured values from ChEMBL document CHEMBL4402601, “Discovery of a Silicon-Containing Pan-Genotype Hepatitis C Virus NS5A Inhibitor” (J Med Chem, 2020).

Experiments:
[1] = system: Hepatitis C virus; assay: Antiviral activity against Hepatitis C virus subtype 1a H77 subgenomic replicon expressing NS5A infected in human HuH7 cells assessed as reduction in viral replication incubated for 3 days by luciferase reporter gene assay; type: functional, organism-based, Hepacivirus hominis; conditions: subtype 1a H77, Huh-7, 72 h
How it was run: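 HCV replicon cell assay; inhibition of replication read as decrease in luciferase signal. Percent inhibition computed at each compound concentration; EC50 (pM) from nonlinear regression fit to a 4-parameter logistic equation. Values are means of triplicate wells, with each experiment run at least twice.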

[2] = system: Hepatitis C virus; assay: Antiviral activity against Hepatitis C virus subtype 1a H77 subgenomic replicon expressing NS5A M28T mutant infected in human HuH7 cells assessed as reduction in viral replication incubated for 3 days by luciferase reporter gene assay; type: functional, organism-based, Hepacivirus hominis; conditions: subtype 1a H77, Huh-7, 72 h
How it was run: (§1)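 NS5A resistance-associated variants introduced into GT1a-H77 or GT1b-Con1 replicons. In transient assays, each variant replicon was electroporated into a Huh-7-derived cell line. Inhibition measured as drop in luciferase signal. Percent inhibition computed per concentration; EC50 from 4-parameter logistic nonlinear fit. Fold resistance is variant EC50 relative to the matching reference replicon.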

[3] = system: Hepatitis C virus; assay: Antiviral activity against Hepatitis C virus subtype 1a H77 subgenomic replicon expressing NS5A Q30K mutant infected in human HuH7 cells assessed as reduction in viral replication incubated for 3 days by luciferase reporter gene assay; type: functional, organism-based, Hepacivirus hominis; conditions: subtype 1a H77, Huh-7, 72 h; how it was run: as §1
[4] = system: Hepatitis C virus; assay: Antiviral activity against Hepatitis C virus subtype 1a H77 subgenomic replicon expressing NS5A Q30E mutant infected in human HuH7 cells assessed as reduction in viral replication incubated for 3 days by luciferase reporter gene assay; type: functional, organism-based, Hepacivirus hominis; conditions: subtype 1a H77, Huh-7, 72 h; how it was run: as §1
[5] = system: Hepatitis C virus; assay: Antiviral activity against Hepatitis C virus subtype 1b Con1 replicon expressing NS5A P32L mutant infected in human HuH7 cells assessed as reduction in viral replication incubated for 3 days by luciferase reporter gene assay; type: functional, organism-based, Hepacivirus hominis; conditions: subtype 1b Con1, Huh-7, 72 h; how it was run: as §1
[6] = system: Hepatitis C virus; assay: Resistance index, ratio of EC50 for Hepatitis C virus subtype 1a H77 subgenomic replicon expressing NS5A Q30K mutant infected in human HuH7 cells to EC50 for Hepatitis C virus subtype 1a H77 subgenomic replicon expressing NS5A infected in human HuH7 cells; type: functional, Hepacivirus hominis
[7] = system: Hepatitis C virus; assay: Resistance index, ratio of EC50 for Hepatitis C virus subtype 1a H77 subgenomic replicon expressing NS5A Q30E mutant infected in human HuH7 cells to EC50 for Hepatitis C virus subtype 1a H77 subgenomic replicon expressing NS5A infected in human HuH7 cells; type: functional, Hepacivirus hominis
[8] = system: Hepatitis C virus; assay: Resistance index, ratio of EC50 for Hepatitis C virus subtype 1b Con1 subgenomic replicon expressing NS5A L31W mutant infected in human HuH7 cells to EC50 for Hepatitis C virus subtype 1b Con1 subgenomic replicon expressing NS5A infected in human HuH7 cells; type: functional, Hepacivirus hominis
[9] = Metabolic stability in mouse liver microsomes assessed as compound remaining at 1 uM incubated for 60 mins by UPLC-MS/MS analysis; type: ADME, Microsome; conditions: read-out: Stability
How it was run: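 Pooled mouse, rat or human liver microsomes (0.5 mg/mL) with 1 μM compound, 1 mM NADPH, 5 mM MgCl₂ and 100 mM potassium phosphate pH 7.4. Pre-incubated 5 min at 37 °C, started with NADPH, then run 60 min at 37 °C. Quenched with ice-cold acetonitrile containing internal standard; parent remaining measured by UPLC-MS/MS.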

[10] = Half life in mouse at 2 mg/kg, iv by UPLC-MS/MS analysis; type: ADME, organism-based; conditions: in vivo
How it was run: (§2)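 Overnight-fasted mice dosed iv once at 2 mg/kg. Vehicle was 2:2:96 (v/v) alcohol : Tween 80 : glucose injection diluted 2.5 times with 10% glucose injection. Plasma concentration measured by UPLC-MS/MS.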

[11] = AUClast in mouse at 2 mg/kg, iv by UPLC-MS/MS analysis; type: ADME, organism-based; conditions: in vivo; how it was run: as §2
[12] = Clearance in mouse plasma at 2 mg/kg, iv by UPLC-MS/MS analysis; type: ADME, organism-based; how it was run: as §2
[13] = Half life in mouse at 10 mg/kg, po by UPLC-MS/MS analysis; type: ADME, organism-based; conditions: in vivo
How it was run: (§3)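 Overnight-fasted mice given a single 10 mg/kg oral dose in 2:2:96 (v/v) alcohol : Tween 80 : glucose injection. Plasma levels by UPLC-MS/MS. Bioavailability derived against a 2 mg/kg iv arm using the same formulation diluted 2.5 times with 10% glucose injection.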

[14] = Cmax in mouse at 10 mg/kg, po by UPLC-MS/MS analysis; type: ADME, organism-based; set-up: dose 10 mg/kg, route oral; conditions: in vivo; how it was run: as §3
[15] = AUClast in mouse at 10 mg/kg, po by UPLC-MS/MS analysis; type: ADME, organism-based; conditions: in vivo; how it was run: as §3
[16] = Tmax in dog at 5 mg/kg, po by UPLC-MS/MS analysis; type: ADME, organism-based, Canis lupus familiaris; conditions: in vivo
[17] = Cmax in dog at 5 mg/kg, po by UPLC-MS/MS analysis; type: ADME, organism-based, Canis lupus familiaris; set-up: dose 5 mg/kg, route oral; conditions: in vivo
[18] = AUC (0 to 48 hrs) in dog at 5 mg/kg, po by UPLC-MS/MS analysis; type: ADME, organism-based, Canis lupus familiaris; set-up: time < 48 hr, dose 5 mg/kg, route oral; conditions: in vivo
[19] = AUC (0 to infinity) in dog at 5 mg/kg, po by UPLC-MS/MS analysis; type: ADME, organism-based, Canis lupus familiaris; set-up: dose 5 mg/kg, route oral, time infinity; conditions: in vivo
[20] = Drug distribution in mouse plasma at 10 mg/kg, po incubated for 24 hrs by UPLC-MS/MS analysis; type: ADME, organism-based
How it was run: (§4)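 Oral dosing in mice and rats; compound measured in plasma and liver by UPLC-MS/MS at each time point, n = 3 (mean ± SD). LPR is mean liver concentration divided by mean plasma concentration.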

[21] = Drug distribution in rat plasma at 10 mg/kg, po incubated for 0.5 hrs by UPLC-MS/MS analysis; type: ADME, organism-based; how it was run: as §4
[22] = Drug distribution in mouse liver at 10 mg/kg, po incubated for 0.5 hrs by UPLC-MS/MS analysis; type: ADME, organism-based; conditions: read-out: Drug uptake; how it was run: as §4
[23] = Drug distribution in rat liver at 10 mg/kg, po incubated for 0.5 hrs by UPLC-MS/MS analysis; type: ADME, organism-based; conditions: read-out: Drug uptake; how it was run: as §4
[24] = Ratio of drug distribution in mouse liver to drug distribution in mouse plasma measured after 0.5 hrs by UPLC-MS/MS analysis; type: ADME, cell-free; how it was run: as §4
[25] = Ratio of drug distribution in rat liver to drug distribution in rat plasma measured after 0.5 hrs by UPLC-MS/MS analysis; type: ADME, cell-free; how it was run: as §4
[26] = Cytotoxicity against human HuH7 cells assessed as reduction in cell viability incubated for 3 days by luciferase reporter gene assay; type: cell-based, Huh-7
[27] = Toxicity in mouse assessed as abnormality on organs at 300 mg/kg, po administered for 14 days and measured on day 14; type: organism-based; conditions: in vivo, 336 h
How it was run: (§5)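 Mice randomised after acclimation into two groups of 5 males and 5 females. Compound at 300 mg/kg or vehicle alone given once daily by oral gavage for 14 days. Clinical signs observed daily. Body weight and food intake recorded on day 1, then twice weekly. Animals killed after the 14th dose.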

[28] = Toxicity in mouse assessed as effect on hematological parameters at 300 mg/kg, po administered for 14 days and measured on day 14; type: organism-based; conditions: in vivo, 336 h; how it was run: as §5
[29] = Toxicity in mouse assessed as effect on hepatological parameters at 300 mg/kg, po administered for 14 days and measured on day 14; type: organism-based; conditions: in vivo, 336 h; how it was run: as §5
[30] = system: Hepatitis C virus; assay: Antiviral activity against Hepatitis C virus subtype 5a subgenomic replicon expressing NS5A infected in human HuH7 cells assessed as reduction in viral replication incubated for 3 days by luciferase reporter gene assay; type: functional, organism-based, Hepacivirus hominis; conditions: Huh-7, 72 h

COC(=O)N[C@H](C(=O)N1CCC[C@H]1C(=O)Nc1ccc([C@@H]2CC[C@@H](c3ccc(NC(=O)[C@@H]4CCCN4C(=O)[C@@H](NC(=O)OC)[C@@H](C)OC)cc3)N2c2cc(F)c(N3CC[Si](C)(C)CC3)c(F)c2)cc1)[C@@H](C)OC
EC50 [1]: 1.2 pM | EC50 [2]: 2.37 pM | EC50 [3]: 0.0375 nM | EC50 [4]: 0.216 nM | EC50 [5]: 1.64 pM | Ratio EC50 [6]: 30.5 | Ratio EC50 [7]: 175 | Ratio EC50 [8]: 11.4 | remaining at 1 h, 1 µM [9]: 60.4% | half-life [10]: 732 min | AUClast [11]: 17863 ng/hr.ml | clearance [12]: 1.67 mL/min/kg | half-life [13]: 480 min | Cmax [14]: 454 ng/mL | AUClast [15]: 6446 ng/hr.ml | Tmax [16]: 5.3 h | Cmax [17]: 395 ng/mL | AUC [18]: 8020 ng·h/mL | AUC [19]: 10100 ng·h/mL | concentration at 24 h [20]: 58.6 ng/mL | concentration at 0.5 h [21]: 40.9 ng/mL | concentration at 0.5 h [22]: 436 ng/g | concentration at 0.5 h [23]: 359 ng/g | Kp at 0.5 h [24]: 8.8 | Kp at 0.5 h [25]: 2.7 | CC50 at 72 h [26]: > 50 µM | Activity [27]: Non-Toxic | Activity [28]: Non-Toxic | Activity [29]: Non-Toxic | EC50 [30]: 1.6 pM
